In the library only some 9.6% were active in any assay of this set; here they are far more common.
bCat KO growth: primary screen for growth suppressors in beta-catenin knockout HCT116 cells (colon tumor, human) | AID 818, 2007 | hit rate 1.5% among 140,000 | viability, % at 10 µM | HCT116 beta-catenin knockout viability, CellTiter-Glo, 60 h; stronger effect = lower value;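 active means viability at or under a set limit, the compound median less 4 SD, cut at about 6% in these data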
PMI activator: activators of human PMI, primary screen, biochemical, fluorescence intensity, near-Km mannose 6-phosphate; purified human PMI, coupled resazurin fluorescence, 20 min; stronger effect = higher value; 1 = vehicle control, 0 substrate-free wells; activation factor at 20 µM; hit rate 0.005% among 190,000; AID 1214, 2008;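 active means activation factor of 2 or more at 20 µM, relative to plate controls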
Target sequence (P34949 whole entry, looked up): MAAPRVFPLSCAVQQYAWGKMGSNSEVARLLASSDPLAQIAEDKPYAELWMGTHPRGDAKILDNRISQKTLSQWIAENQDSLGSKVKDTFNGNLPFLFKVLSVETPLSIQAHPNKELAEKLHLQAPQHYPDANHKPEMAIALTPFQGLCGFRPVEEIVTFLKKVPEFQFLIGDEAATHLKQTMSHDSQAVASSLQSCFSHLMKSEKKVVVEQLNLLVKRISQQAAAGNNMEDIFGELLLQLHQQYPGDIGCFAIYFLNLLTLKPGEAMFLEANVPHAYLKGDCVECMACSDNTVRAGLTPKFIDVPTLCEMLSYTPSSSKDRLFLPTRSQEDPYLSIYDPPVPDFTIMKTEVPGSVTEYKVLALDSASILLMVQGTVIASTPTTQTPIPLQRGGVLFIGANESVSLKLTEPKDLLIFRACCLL
L major viab: Leishmania major promastigote growth inhibition, primary screen; Leishmania major promastigotes, resazurin fluorescence viability; inhibition, % at 10 µM; hit rate 9% among 200,000; AID 1063, 2008; in the data active means inhibition above about 50%;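 further: promastigotes grown with compound for 44 hours at 28 °C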
PMI act satM6P: human PMI activators, high substrate, primary screen, biochemical, fluorescence intensity, near-saturating mannose 6-phosphate; Mannose-6-phosphate isomerase (Homo sapiens), P34949; coupled PMI enzyme assay, resazurin fluorescence, 20 min; stronger effect = higher value; 1 = untreated enzyme, 0 = substrate-free blank; activation factor at 20 µM; hit rate 0.34% among 190,000; AID 1216, 2008;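 active means activation factor of 2 or more at 20 µM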
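test system = human PMI in coupled enzyme assay | medium = HEPES-buffered pH 7.4 with magnesium and detergent | also added = 1.0 mM mannose-6-phosphate substrate with 0.22 mM NADP+ | compound = 20 µM single dose | times = 20 min incubation at room temperature | measured by = resorufin fluorescence (Ex 544/Em 590 nm) from resazurin via diaphorase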
HCT116 PTEN-null: growth suppression of PTEN-null HCT116, primary screen, cell-based, CellTiter-Glo | HCT116 PTEN-null viability, 60 h; stronger effect = lower value | hit rate 1.2% among 140,000 | viability, % at 10 µM;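 active means viability at or below a set limit, 4 SD under the median of all tested compounds, cut at about 3.7% in these data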;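 further: PTEN knockout HCT116 line with beta catenin targeted HCT116 as companion control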
Hits are given with their value; – = inactive; · = no result shown.

SMILES | bCat KO growth | PMI activator | L major viab | PMI act satM6P | HCT116 PTEN-null
OC(COC(c1ccc(Cl)cc1)c1ccc(Cl)cc1)CN1CCCC1 (stereo unspecified) | – | – | 100 | – | –
COc1ccc(NC(=O)CN(C)S(=O)(=O)c2ccc3c(c2)CCC(=O)N3)c(OC)c1 | – | – | – | – | –
COc1ccc(NC(=S)N2CCN(C/C=C/c3ccccc3)CC2)c(OC)c1 | · | – | – | – | ·
CCOC(=O)c1cc(-c2ccccc2)sc1NC(=O)CN1C(=O)NC(CC)(c2ccccc2)C1=O (stereo unspecified) | – | – | 51 | – | –
COc1cc(C)c(S(=O)(=O)NCc2cccs2)cc1C | – | – | – | – | –
Cc1cccc(N=Nc2ccc(O)c3ncccc23)c1 | 6.0 | – | 100 | – | –
Cc1ccccc1-c1cccc([C@@H]2C[C@H]3CN(Cc4cccnc4)C(=O)[C@]34CCCN24)c1 | · | – | 62.6 | – | ·
Cc1cc(-c2nnc(CCC(=O)N(CC3CCC3)CC3CCCO3)o2)no1 (stereo unspecified) | · | – | – | – | ·
CC(C)c1ccc(OCc2cccc(C(=O)N/N=C/c3cccnc3)c2)cc1 | – | – | – | – | –
COc1cccc(NC(=O)Cn2c(CCC(=O)O)ccc2-c2ccc(C)cc2)c1 | · | – | – | – | ·
COc1ccccc1NC(=O)C(=O)N/N=C/c1cccs1 | – | – | 55 | – | –
Cc1cc(C(=O)N/N=C/c2cccs2)n[nH]1 | · | – | – | – | ·
Cc1ccc(C)c(S(=O)(=O)NC(C)C(=O)Nc2ccc(-c3nc4ccccc4s3)cc2)c1 (stereo unspecified) | – | – | – | – | –
COc1cccc2sc(NNC(=O)COc3ccccc3)nc12 | · | – | – | – | ·
CCCCc1c(O)c2ccccc2n(CCCC)c1=O | – | – | – | – | –
O=C(NC12CC3CC(CC(C3)C1)C2)C12CC3CC(C1)CC(n1cnc(Cl)n1)(C3)C2 | – | – | – | – | –
O=S(=O)(c1ccc(Oc2ccc(Br)cc2)cc1)N1CCOCC1 | – | – | – | – | –
Cc1ccc(S(=O)(=O)N(CC(=O)NCCSCc2ccco2)c2ccc(F)cc2)cc1 | · | – | – | – | ·
CCN(CC)CCCNc1nc2cc(OC)c(OC)cc2c2nc(-c3cccnc3)nn12 | 1.7 | – | 101 | – | 1.6
COc1cccc(CNc2cccc3cccnc23)c1O | – | – | – | – | –
COc1ccc2[nH]c(=O)c(CN(C(=O)NC3CCCCC3)C3CCCC3)cc2c1 | – | – | 100 | – | –
CCC1(C)CC(CCNS(=O)(=O)c2ccc(C)cc2)(c2ccc(C)cc2)CCO1 (stereo unspecified) | – | – | 51.8 | – | –
COc1ccc(/C=C/CN2CCC(CO)(Cc3ccccc3Cl)CC2)cc1 | · | – | 96 | – | ·
O=C(NCc1ccncc1)C12CC3CC(CC(C3)C1)C2 | – | – | – | – | –
Cc1cc2nc(C(C)(C)C)cc(N)n2n1 | · | – | – | – | ·
SMILES | bCat KO growth | PMI activator | L major viab | PMI act satM6P | HCT116 PTEN-null
COc1cccc(C(=O)Nc2cccc(C(=O)NCC(C)C)c2)c1 | – | – | 63.6 | – | –
O=S1(=O)CC(O)C(Nc2ccccc2Cl)C1 (stereo unspecified) | – | – | – | – | –
CCCC(=O)OCCNc1cc(Sc2nc3ccccc3[nH]2)c2nonc2c1[N+](=O)[O-] | 3.6 | – | 52.8 | – | 3.6
Cc1cc(C(=O)N/N=C/c2cc(Br)cc(Br)c2OC(=O)c2cccc(F)c2)n[nH]1 | · | – | 98.3 | – | ·
S=C(NC1CCCCC1)N1CCN(C/C=C/c2ccccc2)CC1 | – | – | 94 | – | –
Cc1ccc2cc(CN(Cc3ccccc3)Cc3nnnn3C3CCCC3)c(=O)[nH]c2c1 | – | – | 69.2 | – | –
CC1CCCN(CCSc2ccc(Cl)cc2)C1 (stereo unspecified) | – | – | 72.3 | – | –
COc1ccc(CN(Cc2cccnc2)C(=S)NCCc2ccccc2)cc1OC | – | – | 100 | – | –
CCc1cccc(C)c1NC(=O)C1=C(C(=O)O)CCCC1 | – | – | – | – | –
COc1ccc(C)cc1S(=O)(=O)N(CC(=O)Nc1cccc([N+](=O)[O-])c1)c1ccc(C)c(C)c1 | – | – | 50 | – | –
COc1ccc(C(=O)NC2CCCCCC2)cc1S(=O)(=O)N1CCCC1 | · | – | – | – | ·
COc1ccccc1C(=O)OCc1c(F)cccc1Cl | – | – | – | – | –
Cc1cc([N+](=O)[O-])nn1CCCC(=O)NC(C)c1ccccc1 (stereo unspecified) | – | – | 51.1 | – | –
CCOc1ccccc1N(C(C)=O)S(=O)(=O)c1ccc(Cl)cc1 | · | – | – | – | ·
CC(=O)N1CCc2ccc(S(=O)(=O)N3CCN(C)CC3)cc21 | – | – | 52.6 | – | –
OCCN1CCN(CC#CCn2c3ccccc3c3ccccc32)CC1 | – | – | 64 | – | –
CC1CN(C(=O)c2ccccc2)C(=Nc2cccc(S(=O)(=O)N(C)C)c2)S1 (stereo unspecified) | – | – | 83 | – | –
CC12CCC(c3nnc(SCc4ccc(Cl)cc4)nc31)C2(C)C (stereo unspecified) | – | – | – | – | –
Cc1cc(N=NC(=O)c2ccccc2)ccc1O | · | – | 86 | – | ·
CC12CCC(C(=O)Nc3nc4ccccc4s3)(OC1=O)C2(C)C (stereo unspecified) | · | – | – | – | ·
CCOC(=O)N1CCC(NC(=O)c2ccc3c(=O)n4c(nc3c2)CCCC4)CC1 | – | – | – | – | –
OC(COc1ccc(Cl)cc1)CN1C2=NCCCN2c2ccccc21 (stereo unspecified) | – | – | 63 | – | –
COc1ccc2c(c1)CCC1=C2NC(=S)NC1c1ccc(N(C)C)cc1 (stereo unspecified) | · | – | 90.1 | – | ·
Clc1ncccc1-c1nc2ccccc2n1Cc1ccccc1 | – | – | 94 | – | –
COc1ccc(-c2cc(=O)[nH]c(=O)[nH]2)cc1 | – | – | – | – | –
SMILES | bCat KO growth | PMI activator | L major viab | PMI act satM6P | HCT116 PTEN-null
CCc1ccc(N2C(=O)/C(=C/c3cccs3)N(CC(=O)OC)C2=S)cc1 | – | – | – | – | –
COc1ccccc1-c1c(C)oc2c(CN3CCN(C)CC3)c(O)ccc2c1=O | – | – | 90 | – | –
CC(C(O)c1ccc(O)cc1)N1CCC(Cc2ccccc2)CC1 (stereo unspecified) | · | – | 96 | – | ·
COc1cccc(C(=O)Nc2cccc(NC(C)=O)c2)c1 | – | – | – | – | –
CCOC(=O)C1=C(Cc2ccc(Cl)cc2)C(=O)c2ccccc2C1=O | – | – | 91 | – | –
CC1SCC(=O)N(CC(=O)Nc2ccc3c(c2)OCCO3)C1=O (stereo unspecified) | · | – | – | – | ·
Cc1cc2n(n1)C(c1cn(-c3ccccc3)nc1C)Nc1c(C)cccc1-2 (stereo unspecified) | – | – | – | – | –
COc1cccc2sc(Nc3nc(-c4ccccn4)cs3)nc12 | 4.3 | – | 100 | – | 2.6
Cn1c(SCC(=O)NCCc2ccccc2)nc2c([nH]c3ccccc32)c1=O | · | – | 93 | – | ·
OC(COc1ccc2c(c1)OCO2)CN1CCc2ccccc2C1 (stereo unspecified) | – | – | 74 | – | –
COc1ccc(/C=C/C(O)=C(\C#N)c2nnc(N3CCOCC3)n2-c2ccccc2)cc1OC | · | – | – | – | ·
CN(C)C=NC(=O)c1cc(C(=O)c2ccc(Cl)cc2)c[nH]1 | · | – | – | – | ·

Screens as filed in PubChem.
